These results are taken from ChEMBL document CHEMBL1641429, “Synthesis and xanthine oxidase inhibitory activity of 7-methyl-2-(phenoxymethyl)-5H-[1,3,4]thiadiazolo[3,2-a]pyrimidin-5-one derivatives” (Bioorg Med Chem, 2011).

Assay [1] has as its target Xanthine dehydrogenase/oxidase (Rattus norvegicus, UniProt P22985). Nature of the assay: Inhibition of rat liver xanthine oxidase by spectrophotometry. The method in brief:
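Enzyme source: for line 2, supernatant of centrifuged rat liver homogenate stored at −80 °C; for line 1, commercial microbial XO run the same way. Mix of 50 mM potassium phosphate pH 7.5, 0.3 mM EDTA and enzyme. Reaction started with xanthine substrate plus test compound. Uric acid read at 292 nm at 10 min intervals, ambient temperature. % inhibition versus control without compound; triplicates. Protein by Lowry, BSA standard.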

The target of assay [2] is Xanthine dehydrogenase/oxidase (Bos taurus, UniProt P80457). Nature of the assay: Inhibition of bovine milk xanthine oxidase by spectrophotometry.
The nature of assay [3]: Inhibition of microbial xanthine oxidase by spectrophotometry. A digest of the protocol:
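Enzyme source: for line 2, supernatant of centrifuged rat liver homogenate stored at −80 °C; for line 1, commercial microbial XO run the same way. Mix of 50 mM potassium phosphate pH 7.5, 0.3 mM EDTA and enzyme. Reaction started with xanthine substrate plus test compound. Protein by Lowry, BSA standard.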

SMILES strings stand for the structures. pIC50: −log10 of the molar value.

Xanthine dehydrogenase/oxidase (Bos taurus, UniProt P80457), sequence (P80457 whole entry): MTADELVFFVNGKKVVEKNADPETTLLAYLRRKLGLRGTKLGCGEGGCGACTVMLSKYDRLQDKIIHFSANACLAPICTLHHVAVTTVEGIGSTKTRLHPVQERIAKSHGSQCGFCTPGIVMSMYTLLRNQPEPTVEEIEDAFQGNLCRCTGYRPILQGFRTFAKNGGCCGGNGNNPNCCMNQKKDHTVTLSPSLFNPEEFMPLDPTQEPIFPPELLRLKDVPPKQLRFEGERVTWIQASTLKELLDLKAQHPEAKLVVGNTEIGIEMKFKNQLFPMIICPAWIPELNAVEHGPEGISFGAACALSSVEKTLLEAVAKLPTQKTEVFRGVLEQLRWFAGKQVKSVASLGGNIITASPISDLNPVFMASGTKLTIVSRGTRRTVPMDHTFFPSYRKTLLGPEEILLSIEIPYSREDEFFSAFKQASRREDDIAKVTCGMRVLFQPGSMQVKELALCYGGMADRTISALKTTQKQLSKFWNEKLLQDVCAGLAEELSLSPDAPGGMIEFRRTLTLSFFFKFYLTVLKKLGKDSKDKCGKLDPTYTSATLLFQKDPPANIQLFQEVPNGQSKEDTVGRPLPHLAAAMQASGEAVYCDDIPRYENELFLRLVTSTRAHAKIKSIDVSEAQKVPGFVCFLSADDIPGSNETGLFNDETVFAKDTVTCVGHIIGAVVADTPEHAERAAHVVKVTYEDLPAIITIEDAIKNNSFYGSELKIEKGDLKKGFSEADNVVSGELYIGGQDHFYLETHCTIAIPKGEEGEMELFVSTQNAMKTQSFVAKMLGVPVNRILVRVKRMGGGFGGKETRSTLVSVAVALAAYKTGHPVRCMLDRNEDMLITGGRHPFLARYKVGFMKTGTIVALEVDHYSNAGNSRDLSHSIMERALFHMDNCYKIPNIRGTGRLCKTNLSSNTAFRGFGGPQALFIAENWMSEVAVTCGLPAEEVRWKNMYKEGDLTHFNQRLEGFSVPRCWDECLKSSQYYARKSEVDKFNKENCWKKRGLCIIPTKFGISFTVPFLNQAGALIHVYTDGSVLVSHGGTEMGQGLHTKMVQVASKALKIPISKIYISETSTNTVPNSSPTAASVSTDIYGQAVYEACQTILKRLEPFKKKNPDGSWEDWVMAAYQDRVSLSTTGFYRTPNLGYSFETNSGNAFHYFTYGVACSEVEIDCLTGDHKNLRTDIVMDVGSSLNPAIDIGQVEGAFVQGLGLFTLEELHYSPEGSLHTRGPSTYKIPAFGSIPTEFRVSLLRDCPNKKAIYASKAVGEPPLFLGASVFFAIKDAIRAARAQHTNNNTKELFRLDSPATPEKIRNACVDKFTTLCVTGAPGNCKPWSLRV
Xanthine dehydrogenase/oxidase (Rattus norvegicus, UniProt P22985), sequence (P22985 whole entry): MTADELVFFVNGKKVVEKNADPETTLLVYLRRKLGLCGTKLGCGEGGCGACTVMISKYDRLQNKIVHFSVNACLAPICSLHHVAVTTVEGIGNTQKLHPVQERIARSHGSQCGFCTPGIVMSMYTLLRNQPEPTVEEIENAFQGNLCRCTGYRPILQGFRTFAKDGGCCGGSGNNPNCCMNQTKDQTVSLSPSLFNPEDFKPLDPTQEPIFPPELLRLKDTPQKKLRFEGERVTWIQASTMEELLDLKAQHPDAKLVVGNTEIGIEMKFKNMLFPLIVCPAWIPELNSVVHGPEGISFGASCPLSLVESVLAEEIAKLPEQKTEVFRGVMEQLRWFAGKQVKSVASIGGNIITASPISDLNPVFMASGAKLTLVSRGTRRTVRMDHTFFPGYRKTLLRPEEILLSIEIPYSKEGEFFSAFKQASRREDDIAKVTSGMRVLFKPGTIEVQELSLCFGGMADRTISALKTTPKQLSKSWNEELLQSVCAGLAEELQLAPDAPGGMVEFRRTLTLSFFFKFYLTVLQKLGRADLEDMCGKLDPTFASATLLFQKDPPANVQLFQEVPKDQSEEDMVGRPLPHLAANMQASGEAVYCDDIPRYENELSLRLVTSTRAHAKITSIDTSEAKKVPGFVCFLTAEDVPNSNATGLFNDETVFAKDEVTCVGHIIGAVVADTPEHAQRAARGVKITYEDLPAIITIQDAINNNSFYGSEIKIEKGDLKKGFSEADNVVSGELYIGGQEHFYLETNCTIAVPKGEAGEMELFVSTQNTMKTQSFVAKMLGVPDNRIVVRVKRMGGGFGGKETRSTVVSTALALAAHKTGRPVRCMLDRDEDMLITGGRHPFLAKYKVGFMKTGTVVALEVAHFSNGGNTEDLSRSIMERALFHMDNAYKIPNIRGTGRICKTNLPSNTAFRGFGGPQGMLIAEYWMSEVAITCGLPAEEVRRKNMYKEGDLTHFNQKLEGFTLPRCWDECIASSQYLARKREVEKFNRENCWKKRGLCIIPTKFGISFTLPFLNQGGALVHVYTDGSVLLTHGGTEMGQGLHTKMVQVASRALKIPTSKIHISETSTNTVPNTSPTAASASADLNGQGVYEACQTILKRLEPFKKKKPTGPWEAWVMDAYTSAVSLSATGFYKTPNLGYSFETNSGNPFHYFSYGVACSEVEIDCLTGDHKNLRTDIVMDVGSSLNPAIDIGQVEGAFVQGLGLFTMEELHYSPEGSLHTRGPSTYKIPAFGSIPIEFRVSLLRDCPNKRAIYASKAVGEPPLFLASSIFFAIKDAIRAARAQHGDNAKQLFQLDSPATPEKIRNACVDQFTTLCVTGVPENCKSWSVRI

As a reminder, the pIC50 is −log10 of the IC50, conventionally taken in molar units. A low value points to a large IC50. For the compound `Cc1cc(=O)n2nc(COc3ccc(Cl)cc3)sc2n1`, the pIC50 in assay [1] was 6.35; in assay [2] it was 6.34; in assay [3], 6.37.
With `COc1ccc(OCc2nn3c(=O)cc(C)nc3s2)cc1`, the pIC50 was 6.54 in assay [1], 6.57 in assay [2] and 6.57 in assay [3].
With `Cc1cc(=O)n2nc(COc3ccccc3Br)sc2n1`, the negative-log IC50 (pIC50) was 6.38 in assay [1] and 6.22 in assay [2].
With `Cc1cc(=O)n2nc(COc3ccccc3C)sc2n1`, the pIC50 is 6.44 in assay [1], 6.49 in assay [2] and 6.46 in assay [3].
On the same counts, the results for `Cc1cc(=O)n2nc(COc3ccccc3Cl)sc2n1` are 5.74, 5.78 and 5.74.
Regarding `Cc1cc(=O)n2nc(COc3ccc(Cl)c(C)c3)sc2n1`, the pIC50 in assay [1] was 6.21; in assay [2], 6.20; in assay [3] it was 6.22.
On the same counts, the results for `Cc1cccc(OCc2nn3c(=O)cc(C)nc3s2)c1` are 5.97, 5.99 and 5.96.
In assay [3], `Cc1cc(=O)n2nc(COc3ccc(F)cc3)sc2n1` had a pIC50 of 5.65.
For `Cc1cc(=O)n2nc(COc3ccc([N+](=O)[O-])cc3)sc2n1`, the pIC50 in assay [1] is 5.69; in assay [2], 5.60.
Turning to `Cc1ccc(OCc2nn3c(=O)cc(C)nc3s2)c(C)c1`, the pIC50 in assay [1] is 5.75; in assay [2] it was 5.74; in assay [3] it was 5.76.
In assay [1], `Cc1cc(=O)n2nc(COc3ccccc3F)sc2n1` had a pIC50 of 6.23.
Turning to `Cc1ccc(OCc2nn3c(=O)cc(C)nc3s2)cc1`, the pIC50 in assay [1] is 5.99; in assay [3] it was 6.08.
For the compound `Cc1cc(=O)n2nc(COc3cccc(Cl)c3)sc2n1`, the pIC50 in assay [1] is 5.21.
Still for that read-out and setting: to `Cc1cc(=O)n2nc(COc3cccc(Br)c3)sc2n1` belongs 5.59.
For `Cc1cc(=O)n2nc(COc3cccc(F)c3)sc2n1`, the pIC50 in assay [1] was 5.70; in assay [3] it was 5.78.
As to `Cc1cc(=O)n2nc(COc3ccccc3)sc2n1`, in assay [1], the pIC50 is 6.26.
